In the RNAGym collection of RNA variant scans (doi:10.1002/anie.201605470):

B1: Osa-1-4 twister ribozyme (parent)
chain: CCGCCUAACACUGCCAAUGCCGGUCCCAAGCCCGGAUAAAAGUGGAGGGGGCGG

Variants of: B1
Experiment: self-cleavage, relative activity (ratio to wild type); higher = more cleavage; co-transcriptional
In short: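 For each read, cleavage status was taken from whether upstream sequence was present. The reads came from an Oryza sativa twister ribozyme of 54 nucleotides, whose DNA template was synthesised with 97 % wild-type base and 1 % of each other base at the 48 positions downstream of the cleavage site. The template was transcribed in vitro at 37 °C for 2 h with co-transcriptional self-cleavage, and the RNA was reverse-transcribed using a template-switching oligonucleotide, PCR-amplified and deep-sequenced. Relative activity is the fraction cleaved normalised to wild type.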

Variant | self-cleavage
A28G C26U | 0.11
A28G C26G | 0.21
A28G C26A | 0.03
A28G C14U | 0.11
A28G C14A | 0.05
A28G C14G | 0.15
A29C C25A | 0.04
A29C C25U | 0.03
A29C C25G | 0.02
A28G G44U | 0.11
A28G G44A | 0.1
A28G G44C | 0.12
A28G G42U | 0.04
A28G G42A | 0.1
A28G G42C | 0.07
A28G G35C | 0.09
A28G G35A | 0.21
A28G G35U | 0.15
A28U G22A | 0.34
A28U G22C | 0.06
A28U G22U | 0.2
A28U C26U | 0.22
A28U C26G | 0.1
A28U C26A | 0.04

Variant | self-cleavage
A28U A46C | 0.07
A28U A46U | 0.08
A28U A46G | 0.7
A28U A7C | 0.04
A28U A7U | 0.07
A28U A7G | 0.13
A29C G30A | 0.02
A29C G30U | 0.02
A29C G30C | 0.01
A28U C33A | 0.08
A28U C33G | 0.05
A28U C33U | 0.49
A28G C11G | 0.06
A28G C11U | 0.16
A28G C11A | 0.09
A28U G13C | 0.02
A28U G13U | 0.03
A28U G13A | 0.06
A28G U12G | 0.07
A28G U12C | 0.1
A28G U12A | 0.12
A29C C15G | 0.04
A29C C15U | 0.03
A29C C15A | 0.02

Variant | self-cleavage
A28G G50A | 0.28
A28G G50U | 0.23
A28G G50C | 0.14
A29C G19U | 0.03
A29C G19A | 0.04
A29C G19C | 0.02
A28G G47A | 0.08
A28G G47C | 0.04
A28G G47U | 0.07
A28U U37C | 0.97
A28U U37A | 0.68
A28U U37G | 0.97
A28U G54C | 0.71
A28U G54U | 0.72
A28U G54A | 0.66
A28G U24G | 0.02
A28G U24C | 0.07
A28G U24A | 0.06
A28U G44U | 0.49
A28U G44C | 0.78
A28U G44A | 0.74
A28U U43C | 0.15
A28U U43G | 0.15
A28U U43A | 0.28

Variant | self-cleavage
A28G G53A | 0.14
A28G G53C | 0.06
A28G G53U | 0.1
A28U G48U | 0.06
A28U G48A | 0.06
A28U G48C | 0.06
A28U G35C | 0.15
A28U G35U | 0.71
A28U G35A | 0.73
A28U A39G | 0.79
A28U A39U | 0.76
A28U A39C | 0.63
A29C A36G | 0.07
A29C A36U | 0.04
A29C A36C | 0.03
A28G G49C | 0.04
A28G G49A | 0.06
A28G G49U | 0.06
A28G C9U | 0.11
A28G C9A | 0.04
A28G C9G | 0.29
A28U G23C | 0.05
A28U G23A | 0.14
A28U G23U | 0.07

Variant | self-cleavage
A29C G44C | 0.05
A29C G44A | 0.04
A29C G44U | 0.05
A29C G42A | 0.03
A29C G42C | 0.02
A29C G42U | 0.01
A29C A39G | 0.03
A29C A39U | 0.03
A29C A39C | 0.04
A28U C14G | 0.07
A28U C14U | 0.14
A28U C14A | 0.05
A28G U43A | 0.14
A28G U43C | 0.1
A28G U43G | 0.09
A28U G50C | 0.81
A28U G50A | 0.42
A28U G50U | 0.95
A28U A29U | 0.06
A28U A29G | 0.08
A28U A29C | 0.03
A28U U24C | 0.09
A28U U24A | 0.08
A28U U24G | 0.02

Variant | self-cleavage
A28U C15G | 0.14
A28U C15U | 0.1
A28U C15A | 0.11
A28U G45A | 0.09
A28U G45C | 0.06
A28U G45U | 0.07
A28G U18C | 0.23
A28G U18A | 0.34
A28G U18G | 0.59
A28U C9A | 0.16
A28U C9G | 0.35
A28U C9U | 0.57
A28U C52A | 0.93
A28U C52U | 0.97
A28U C52G | 0.96
A28G C27U | 0.07
A28G C27G | 0.1
A28G C27A | 0.06
A29C G34C | 0.03
A29C G34A | 0.04
A29C G34U | 0.03
A28U A36G | 0.99
A28U A36C | 0.21
A28U A36U | 0.94

Variant | self-cleavage
A29C A7G | 0.03
A29C A7U | 0.01
A29C A7C | 0.03
A29C C20A | 0.03
A29C C20U | 0.08
A29C C20G | 0.02
A28G G23C | 0.04
A28G G23A | 0.13
A28G G23U | 0.05
A28G C20G | 0.08
A28G C20U | 0.31
A28G C20A | 0.37
A28U | 0.96
A29C C33A | 0.04
A29C C33G | 0.01
A29C C33U | 0.03
A28U G30U | 0.04
A28U G30A | 0.04
A28U G30C | 0.05
A28G G22U | 0.1
A28G G22C | 0.06
A28G G22A | 0.14
A28G C52U | 0.46
A28G C52A | 0.2

Variant | self-cleavage
A28G C52G | 0.32
A28U C31U | 0.19
A28U C31G | 0.07
A28U C31A | 0.03
A29C G13A | 0.02
A29C G13C | 0.01
A29C G13U | 0.01
A29C C21G | 0.02
A29C C21U | 0.06
A29C C21A | 0.04
A28U G49U | 0.09
A28U G49A | 0.08
A28U G49C | 0.06
A28U A40C | 0.04
A28U A40U | 0.2
A28U A40G | 0.24
A28U U12A | 0.38
A28U U12C | 0.13
A28U U12G | 0.11
A28G C31G | 0.09
A28G C31U | 0.08
A28G C31A | 0.02
A29C A38U | 0.03
A29C A38G | 0.04

Variant | self-cleavage
A29C A38C | 0.04
A28G G54U | 0.27
A28G G54C | 0.14
A28G G54A | 0.15
A28U G42C | 0.09
A28U G42A | 0.16
A28U G42U | 0.06
A28G C33A | 0.06
A28G C33G | 0.05
A28G C33U | 0.11
A29C C32U | 0.03
A29C C32G | 0.03
A29C C32A | 0.03
A29C C14G | 0.02
A29C C14A | 0.02
A29C C14U | 0.03
A29C C26A | 0.02
A29C C26U | 0.03
A29C C26G | 0.02
A28U C20U | 0.95
A28U C20A | 0.9
A28U C20G | 0.09
A29C A46G | 0.02
A29C A46C | 0.02

Variant | self-cleavage
A29C A46U | 0.02
A29C C31U | 0.02
A29C C31A | 0.02
A29C C31G | 0.02
A28U G47U | 0.1
A28U G47C | 0.06
A28U G47A | 0.09
A28G A46U | 0.05
A28G A46C | 0.04
A28G A46G | 0.5
A28G C32U | 0.05
A28G C32A | 0.06
A28G C32G | 0.08
A28G C21G | 0.06
A28G C21U | 0.23
A28G C21A | 0.07
A28U C21G | 0.07
A28U C21A | 0.16
A28U C21U | 0.93
A28G G51C | 0.06
A28G G51A | 0.11
A28G G51U | 0.06
A29C G35A | 0.04
A29C G35U | 0.05

Variant | self-cleavage
A29C G35C | 0.02
A29C A8G | 0.03
A29C A8C | 0.04
A29C A8U | 0.02
A28G A41G | 0.14
A28G A41U | 0.23
A28G G34C | 0.08
A28G G34A | 0.21
A28G G34U | 0.1
A28G G48A | 0.04
A28G G48C | 0.05
A28G G48U | 0.04
A28G G19C | 0.05
A28G G19U | 0.08
A28G G19A | 0.15
A28U C11A | 0.27
A28U C11U | 0.7
A28U C11G | 0.12
A28G C15G | 0.23
A28G C15U | 0.08
A28G C15A | 0.08
A29C C11G | 0.02
A29C C11U | 0.04
A29C C11A | 0.04

Variant | self-cleavage
A28U U18G | 0.91
A28U U18A | 0.91
A28U U18C | 0.73
A28U C27U | 0.15
A28U C27A | 0.09
A28U C27G | 0.05
A29C G22U | 0.05
A29C G22C | 0.03
A29C G22A | 0.08
A28G U37C | 0.37
A28G U37G | 0.51
A28G U37A | 0.25
A29C C27A | 0.04
A29C C27U | 0.02
A29C C27G | 0.02
A29C A40C | 0.02
A29C A40G | 0.02
A29C A40U | 0.04
A28U C32A | 0.07
A28U C32U | 0.1
A28U C32G | 0.1
A28G G13U | 0.01
A28G G13A | 0.05
A28G G13C | 0.03

Variant | self-cleavage
A29C G23U | 0.02
A29C G23A | 0.05
A29C G23C | 0.02
A28U A41G | 0.29
A28U A41U | 0.93
A28U A41C | 0.79
A28U A8U | 0.09
A28U A8C | 0.06
A28U A8G | 0.18
A28U G34U | 0.28
A28U G34C | 0.18
A28U G34A | 0.39
A28G G30A | 0.05
A28G G30C | 0.04
A28G G30U | 0.05
A28G C25G | 0.09
A28G C25A | 0.04
A28G C25U | 0.11
A29C C52A | 0.06
A29C C52G | 0.05
A29C C52U | 0.06
A28U G51U | 0.2
A28U G51A | 0.28
A28U G51C | 0.08

Variant | self-cleavage
A28U G53C | 0.08
A28U G53A | 0.42
A28U G53U | 0.15
A28U G19A | 0.24
A28U G19C | 0.07
A28U G19U | 0.13
A29C A41G | 0.04
A29C A41U | 0.05
A29C A41C | 0.05
A28U C25G | 0.05
A28U C25A | 0.07
A28U C25U | 0.28
A29C C9A | 0.02
A29C C9U | 0.02
A29C C9G | 0.05
A28U A38G | 0.92
A28U A38C | 0.95
A28U A38U | 0.87
A28G G45U | 0.05
A28G G45A | 0.05
A28G G45C | 0.04
A29C | 0.05
